M1 antagonist = antagonists of rat M1 muscarinic receptor. B-score at 10 µM. Muscarinic acetylcholine receptor M1 (Rattus norvegicus), P08482. 64,000 compounds, 3.4% hits. CHO-M1 cells, Fluo-4 calcium, ACh EC80 antagonist mode; stronger effect = lower value;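 active = calcium fluorescence response, raw or row-and-column corrected B-score, differing from the plate sample mean either way at a set confidence level, mostly lower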
S1P3 agonist = human S1P3 receptor agonists, primary screen, cell-based, primary and confirmation, NFAT-BLA reporter; Sphingosine 1-phosphate receptor 3 (Homo sapiens), Q99500; 60,000 compounds, 0.1% hits; S1P3 NFAT-BLA reporter cells, agonism, FRET ratio; relative to 1 µM S1P, basal subtracted; activation, % at 4.5 µM;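 active = activation above the screen-wide mean plus 3 SD, cut at about 4.5% in these data, passing the limit was not always enough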
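Measure – % activation relative to 1 µM S1P (100%), per plate · System – stable CHO line with human S1P3, Gα16, NFAT-BLA reporter · Timing – cells plated overnight, compound 4 h 37 °C, substrate 2 h RT · Technique – fluorescent BLA substrate, ex 405 nm, em 460/535 nm ratio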
M1 agonist = M1 muscarinic receptor agonists, primary screen, CHO-M1 cells, Fluo-4 calcium, agonist mode. AID 626, 2007. Muscarinic acetylcholine receptor M1. 64,000 compounds, 3% hits. B-score at 10 µM. Fluo-4 calcium fluorescence; stronger effect = higher value;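 active = fluorescence rise, raw or as B-score row- and column-corrected plate score, outside the 99.7% band of its plate's samples, either direction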
D1 mod = D1 CRE-luciferase signal change, two-sided – cell-based, HEK293 D1, dopamine EC30, D1 allosteric modulator project, primary screen; D(1A) dopamine receptor (Homo sapiens), P21728; dopamine EC30 potentiation; actives deviate in either direction; B-score at 10 µM; 58,000 compounds, 5.9% hits;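 active = luminescence count or its row- and column-corrected plate score outside the 99.7% band of the plate's sample wells, on either side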
Target sequence (P21728 whole entry, looked up): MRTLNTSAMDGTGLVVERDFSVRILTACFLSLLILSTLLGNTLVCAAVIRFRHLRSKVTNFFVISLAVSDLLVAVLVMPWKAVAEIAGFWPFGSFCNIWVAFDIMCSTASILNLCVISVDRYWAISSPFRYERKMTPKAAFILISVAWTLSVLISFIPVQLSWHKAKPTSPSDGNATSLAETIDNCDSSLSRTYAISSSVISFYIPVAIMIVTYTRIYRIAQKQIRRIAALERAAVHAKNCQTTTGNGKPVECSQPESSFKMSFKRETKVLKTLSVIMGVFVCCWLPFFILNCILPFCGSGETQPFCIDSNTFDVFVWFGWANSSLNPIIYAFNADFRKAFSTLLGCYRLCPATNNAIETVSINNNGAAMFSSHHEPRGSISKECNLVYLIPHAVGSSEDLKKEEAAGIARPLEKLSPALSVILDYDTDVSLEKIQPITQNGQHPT
TNAP act DEA = human TNAP enzyme activators, primary screen, biochemical, luminescent, intermediate phosphate acceptor level | Alkaline phosphatase, tissue-nonspecific isozyme (Homo sapiens), P05186 | purified TNAP, CDP-star luminescence, 100 mM DEA, 30 min; stronger effect = higher value; scale: 0 levamisole-inhibited, 1 vehicle-only enzyme | activation factor at 20 µM | 64,000 tested, under 10 active | AID 813, 2007;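 active = activation factor of at least 2 at 20 µM, relative to controls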
S1P1 ag pot = S1P1 agonists and agonism potentiators, primary screen, cell-based, primary and confirmation screens, CRE-bla reporter. Sphingosine 1-phosphate receptor 1 (Homo sapiens), P21453. S1P1 CRE-bla cells, forskolin, beta-lactamase FRET, potentiator mode; S1P1 agonist co-added at EC20, 2 nM; 100% = saturating reference agonist, 0% = basal. activation, % at 9.5 µM. 56,000 compounds, 0.57% hits. AID 449, 2006;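 active = activation above a cutoff set at the mean activation of all tested compounds plus 3 SD, cut at about 54% in these data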;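 note: forskolin at 4 µM as EC80 and the EC20 agonist is SEW2871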
M1 ag confirm = rat M1 muscarinic receptor agonists, confirmation, CHO-M1 cells, Fluo-4 calcium, duplicate retest; shares compounds with M1 agonist; Fluo-4 calcium fluorescence, agonist mode; actives lie on both sides; fluorescence change (max-min) at 10 µM; 1,700 compounds, 19% hits; AID 1488, 2009;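 active = fluorescence change differs from the solvent-only DMSO control mean at a set confidence level in both duplicate runs; inconclusive = differs from solvent-only control mean in just one of two runs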;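 note: an EC20 dose of acetylcholine follows compound addition during the same imaging run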
M4 ag counter = agonist activity at rat M4 receptor, confirmation, counter-screen for M1 allosteric modulator project, cell-based, agonist mode. shares compounds with M1 agonist. CHO M4/Gqi5 cells, Fluo-4 calcium fluorescence; actives lie on both sides. fluorescence change (max-min) at 10 µM. 1,700 compounds, 9% hits. AID 1741, 2009;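 active = fluorescence change differing from the plate's solvent-only control wells at 99.7% confidence in both duplicates, whether higher or lower; inconclusive = differs from solvent controls in only one of two duplicates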
A number is an active result; . = inactive; ? = inconclusive; / = not tested or not shown. Only some compounds are listed: those with a hit (about 11% of all), similar ones and a draw of the others.

SMILES | M1 antagonist | S1P3 agonist | M1 agonist | D1 mod | TNAP act DEA | S1P1 ag pot | M1 ag confirm | M4 ag counter
CCOC(=O)C1CCCN(c2ncnc3c2cnn3-c2cccc(C)c2)C1 (stereo not given) | -2.2 | / | 33 | / | . | / | 282 | .
CCOC(=O)C1CCCN(Cc2cc(OC)c(O)c(OC)c2)C1 (stereo not given) | . | . | 3.2 | . | . | . | 60 | .
Fc1ccc(NCc2nnc(SCc3nnc(-c4ccccc4)o3)n2CC2CCCO2)cc1 (stereo not given) | . | . | . | . | . | . | / | /
Cc1ccc(-c2nc3cc(C)ccc3o2)cc1 | . | . | . | . | . | . | / | /
CCCCCC(=O)Nc1ccc(N2CCN(S(C)(=O)=O)CC2)cc1 | . | . | -2.27 | . | . | . | . | .
Clc1cccc(N2CCN(Cc3nc(-c4ccccc4)no3)CC2)c1 | . | . | . | . | . | . | / | /
CC(=O)Nc1ccc(SCC(=O)c2cc(C)n(Cc3cccs3)c2C)cc1 | . | . | . | . | . | . | / | /
O/N=C1\CCc2cc(Cl)ccc21 | . | . | 5.48 | / | . | . | . | .
Cc1cc(C)cc(N(CC(=O)NC2CC3CCC2C3)S(C)(=O)=O)c1 (stereo not given) | . | . | . | . | . | . | / | /
CCCCOC(=O)c1ccc(NC(=O)C2CCCO2)cc1 (stereo not given) | . | . | . | . | . | . | / | /
c1ccc2c(c1)CCOC2CNCCCN1CCCCC1 (stereo not given) | . | . | . | / | . | . | / | /
COC(=O)c1ccc(NC(=O)C23CCC(C)(C(=O)O2)C3(C)C)cc1 (stereo not given) | . | / | . | . | . | / | / | /
COc1cccc(C(=O)Nc2ccc(-c3nnc(-c4ccco4)o3)cc2)c1 | . | . | 5.63 | / | . | . | . | ?
CCOc1ccc(CC(=O)Nc2c(C(N)=O)oc3ccc(Br)cc23)cc1OCC | . | . | 3.13 | / | . | . | . | .
COc1cccc2c1OC1(C)CC2/C(=C(\C)O)C(=O)N1 (stereo not given) | / | . | / | / | . | . | / | /
CCN(CC)C(=O)C1CCCN(c2ncnc3c2cnn3-c2cccc(C)c2)C1 (stereo not given) | . | . | . | . | . | . | / | /
Cc1nc2ccccc2n2c(O)c(CC(=O)O)cc12 | . | . | 269 | . | . | . | 1125 | 1088
CC(C)OC(=O)c1cccc(C(=O)OCc2ccco2)n1 | . | . | . | . | . | . | / | /
CC(=O)NCCn1c(SCC#N)nc2ccccc2c1=O | . | . | . | . | . | . | / | /
CCCOc1ccc2oc(=O)c3c(c2c1)CCCN3C(=O)CN1CCN(C(=O)c2ccco2)CC1 | . | . | . | . | . | . | / | /
COc1ccccc1N1CCN(c2ncnc3c2oc2ccccc23)CC1 | . | . | 3.87 | . | . | . | -29.4 | .
CCOC(=O)C1CCCCN1Cc1ccccc1C(F)(F)F (stereo not given) | . | . | . | . | . | . | / | /
COc1ccc(C2C(C#N)=C(/N=C/N3CCN(C)CC3)OC3=C2C(=O)CC(C)(C)C3)cc1OC (stereo not given) | . | . | . | . | . | . | / | /
CCCCCNC(=O)C(C#N)c1nc2ccccc2nc1N1CCCC1 (stereo not given) | -2.4 | . | 282 | . | . | . | 1609 | 1437
Cc1nnc(NC(=O)C2CCCN(S(=O)(=O)c3ccccc3C(F)(F)F)C2)s1 (stereo not given) | . | . | 15.8 | . | . | . | . | .
SMILES | M1 antagonist | S1P3 agonist | M1 agonist | D1 mod | TNAP act DEA | S1P1 ag pot | M1 ag confirm | M4 ag counter
CC(NC(=O)CSc1ncccn1)c1ccccc1 (stereo not given) | . | . | . | . | . | . | / | /
Cc1ccc(/C(C#N)=C\c2cn(C)c3ccccc23)cc1 | . | . | -2.7 | . | . | . | . | .
CCN(CC)C(=O)Cn1nc(-c2ccccc2O)nc1SCC(=O)Nc1ccc(OC)cc1 | . | . | . | . | . | . | / | /
CCCCCCNC(=O)C(C#N)c1nc2ccccc2nc1N1CCOCC1 (stereo not given) | . | . | 156 | . | . | . | 179 | 1619
O=C(CNC(=O)c1ccco1)OC(C(=O)c1ccccc1)c1ccccc1 (stereo not given) | . | . | 6.7 | / | . | . | . | ?
c1ccc(-c2cc(-c3nc(-c4ccccn4)no3)c3ccccc3n2)cc1 | . | . | . | . | . | . | / | /
COc1ccc(C2/C(=C(/O)c3ccccc3)C(=O)C(=O)N2CC(C)O)c(OC)c1 (stereo not given) | . | . | . | . | . | . | / | /
CCOc1cccc(C(=O)Nc2cccc(-c3nc4ncccc4o3)c2C)c1 | . | . | 4.19 | . | . | / | ? | -79.7
CC1=C(C#N)C(=O)N(C)C(C)(C)C1 | . | . | 19 | . | . | . | . | .
O=C(NC1CCCCC1)N(Cc1cc2cc3c(cc2[nH]c1=O)OCCO3)CC1CCCO1 (stereo not given) | . | . | . | / | . | . | / | /
Cc1ccc(-c2nn(-c3ccccc3)cc2/C=C(\C#N)c2cccc(C#N)c2)o1 | . | . | . | / | . | . | / | /
CCN1CCN(C(=O)c2ccc3c(=O)n(C4CCCC4)c(=S)[nH]c3c2)CC1 | . | . | 1.4 | . | . | . | . | .
O=C(CN1C(=O)C2C3C=CC(C3)C2C1=O)N1CCc2ccccc2C1 (stereo not given) | . | . | . | . | . | . | / | /
CCc1ccc(-c2nc(CN3CCCC(C(=O)O)C3)c(C)o2)cc1 (stereo not given) | . | . | . | . | . | . | / | /
COC(=O)CSc1nnc(CNC(=O)c2ccco2)n1-c1ccc(F)cc1 | . | . | 4.4 | . | . | . | . | ?
Cc1cc(OCc2nnc(SCC(=O)OC3CCCCC3)o2)ccc1Cl | . | . | 4.6 | . | . | . | ? | ?
CCOc1ccc(OCCSc2nc(C)cc(=O)[nH]2)cc1 | . | . | . | . | . | . | / | /
COc1ccc2nc(NC(=O)CSc3nc4cccnc4n3C)sc2c1 | / | . | / | / | . | . | / | /
Cc1cc(C)cc(N(CC(=O)NCc2ccco2)S(=O)(=O)c2c(C)noc2C)c1 | . | . | . | . | . | . | / | /
